Reference: ChEMBL document CHEMBL1133526, “Molecular simplification of 1,4-diazabicyclo[4.3.0]nonan-9-ones gives piperazine derivatives that maintain high nootropic activity” (2000)
Several values for one entry are separate records, joined by “and”; a condition that tells them apart may be missing. Equal values may be shown once.

Legend:
Type in all cases: functional
[1] = species on record: Mus musculus; experiment: (§1) Change in entry latency expressed as [(entry latency on day 2)-(entry latency on day 1)]
How it was run: (§2)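 Mouse passive avoidance test using a light/dark box. Entering the dark side drops the mouse 40 cm into 10 °C water. Training is on day 1 and retention 24 h later. Test drug is given sc 20 min before training, in saline or DMSO/H2O vehicle. […] Mice not entering within 60 s are excluded. Retention latency is capped at 120 s. Δ = day 2 − day 1 latency.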

[2] = system: Mus musculus; experiment: Minimum effective dose administered subcutaneously in mouse, activity given with reference to piracetam; conditions: for minimal effective dose: Mus musculus, sc, read-out: MED
How it was run: (§3)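 Mouse passive avoidance with scopolamine-induced amnesia (1.5 mg/kg ip after training; 40 cm fall into 10 °C water as punishment). Compounds are given sc in 1:10 dilution steps 20 min before training, in saline or DMSO/H2O. […] Piracetam is the ip reference.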

[3] = system: Mus musculus; experiment: Nootropic effect of the compound, when administered subcutaneously, on mouse passive Avoidance test, using Scopolamine as Amnesic drug on 1 st day
[4] = system: Mus musculus; experiment: Nootropic effect of the compound, when administered subcutaneously, on mouse passive Avoidance test, using Scopolamine as Amnesic drug on 2 nd day
[5] = system: Mus musculus; experiment: Minimum effective dose administered subcutaneously in mouse passive avoidance test; conditions: sc, read-out: MED; how it was run: as §3
[6] = species on record: Mus musculus; experiment: as §1; remark: listed apart in the source
[7] = species on record: Mus musculus; experiment: Change in entry latency expressed as [(latency on day 2)-(latency on day 1)]; how it was run: as §2
[8] = system: Mus musculus; experiment: Effect of 0.1 mg/kg compound, when administered intraperitoneally along with saline, on Amnesia in mouse passive Avoidance test on 1st day; conditions: route intraperitoneal
How it was run: (§4)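 Mouse passive avoidance without an amnesic agent. Compound is given ip at 0.1 mg/kg 20 min before training, followed by saline. Entry latency into the dark compartment (punishment: 40 cm fall into 10 °C water) is recorded on day 1 and in retention 24 h later, capped at 120 s. Compared with saline controls.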

[9] = system: Mus musculus; experiment: Effect of 0.1 mg/kg compound, when administered intraperitoneally along with saline, on Amnesia in mouse passive Avoidance test on 2nd day; conditions: route intraperitoneal; how it was run: as §4
[10] = system: Mus musculus; experiment: Effect of 0.1 mg/kg compound, when administered intraperitoneally, on Amnesia induced by Baclofen (2 mg/Kg ip) in mouse passive Avoidance test on 1st day; conditions: route intraperitoneal
How it was run: (§5)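 Mouse passive avoidance. Compound is given ip 20 min before training. Diphenhydramine (20 mg/kg ip) or baclofen (2 mg/kg ip) is injected immediately after training. Entry latency into the dark, water-pitfall compartment is measured on day 1 and 24 h later, capped at 120 s. Compared with amnesic-only mice.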

[11] = system: Mus musculus; experiment: Effect of 0.1 mg/kg compound, when administered intraperitoneally, on Amnesia induced by Baclofen (2 mg/Kg ip) in mouse passive Avoidance test on 2nd day; conditions: route intraperitoneal; how it was run: as §5
[12] = system: Mus musculus; experiment: Effect of 0.1 mg/kg compound, when administered intraperitoneally, on Amnesia induced by Clonidine (0.125 mg/Kg ip) in mouse passive Avoidance test on 2 nd day; conditions: route intraperitoneal
How it was run: (§6)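 Mouse passive avoidance. Compound is given ip 20 min before training. Clonidine (0.125 mg/kg ip) is injected 60 min before training. Entry latency into the dark compartment (40 cm fall into 10 °C water) is measured on day 1 and 24 h later, capped at 120 s. Compared with clonidine-only mice.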

[13] = system: Mus musculus; experiment: Effect of 0.1 mg/kg compound, when administered intraperitoneally, on Amnesia induced by diphenhydramine (20 mg/Kg) in mouse passive Avoidance test on 2 nd day; conditions: route intraperitoneal; how it was run: as §5
[14] = system: Mus musculus; experiment: Effect of 0.1 mg/kg compound, when administered intraperitoneally, on Amnesia induced by diphenhydramine (20 mg/Kg) in mouse passive Avoidance test on 1st day; conditions: route intraperitoneal; how it was run: as §5
[15] = system: Mus musculus; experiment: Effect of 0.1 mg/kg compound, when administered intraperitoneally, on Amnesia induced Clonidine (0.125 mg/kg) in mouse passive Avoidance test on 1st day; conditions: route intraperitoneal; how it was run: as §6
[16] = system: Mus musculus; experiment: Nootropic effect of the compound, when administered subcutaneously, on mouse passive Avoidance test, using Scopolamine as Amnesic drug on 2 nd day; dose is limited by solubility problems; how it was run: as §2
[17] = system: Mus musculus; experiment: Minimum effective dose administered intraperitoneally in mouse passive avoidance test; conditions: ip, read-out: MED
[18] = system: Mus musculus; experiment: Nootropic effect of the compound, when administered subcutaneously, on mouse passive Avoidance test, using Scopolamine as Amnesic drug on 2nd day; how it was run: as §2
[19] = system: Mus musculus; experiment: Minimum effective dose administered subcutaneously in mouse, activity given with reference to piracetam, dose administered is limited by solubility problems; conditions: sc, read-out: MED; how it was run: as §3
[20] = system: Mus musculus; experiment: Effect of 0.1 mg/kg compound in the presence of saline on Amnesia in mouse passive Avoidance test on 1st day; how it was run: as §4
[21] = system: Mus musculus; experiment: Effect of 0.1 mg/kg compound in the presence of saline on Amnesia in mouse passive Avoidance test on 2nd day, ip; conditions: route intraperitoneal; how it was run: as §4
[22] = system: Mus musculus; experiment: Effect of 0.1 mg/kg compound on Amnesia induced by Baclofen (2 mg/Kg ip) in mouse passive Avoidance test on 1 st day at 0.1 mg/kg, ip; how it was run: as §5
[23] = system: Mus musculus; experiment: Effect of 0.1 mg/kg compound on Amnesia induced by diphenhydramine (20 mg/Kg) in mouse passive Avoidance test on 1st day (no. of animals = 12); how it was run: as §5
[24] = system: Mus musculus; experiment: Effect of 0.1 mg/kg compound on Amnesia induced by diphenhydramine (20 mg/Kg) in mouse passive Avoidance test on 1st day; (no. of animals = 11); how it was run: as §5
[25] = system: Mus musculus; experiment: Effect of 0.1 mg/kg compound on Amnesia induced by diphenhydramine (20 mg/Kg) in mouse passive Avoidance test on 2 nd day (no. of animals = 11); how it was run: as §5
[26] = system: Mus musculus; experiment: Effect of 0.1 mg/kg compound on Amnesia induced by diphenhydramine (20 mg/Kg) in mouse passive Avoidance test on 2 nd day (no. of animals = 12); how it was run: as §5
[27] = system: Mus musculus; experiment: Effect of compound on Amnesia induced Clonidine (0.125 mg/kg) in mouse passive Avoidance test on 1st day at 0.1 mg/kg, ip; conditions: route intraperitoneal; how it was run: as §6
[28] = system: Mus musculus; experiment: Effect of compound on Amnesia induced Clonidine (0.125 mg/kg) in mouse passive Avoidance test on 2 nd day at 0.1 mg/kg, ip; conditions: route intraperitoneal; how it was run: as §6
[29] = system: Mus musculus; experiment: Effect of compound on Amnesia induced by Baclofen (2 mg/Kg ip) in mouse passive Avoidance test on 2 nd day at 0.1 mg/kg, ip; conditions: route intraperitoneal; how it was run: as §5

CCC(=O)N1CCN(C(=O)c2ccc(F)cc2)CC1
Change in entry latency [1]: 60.2 s | minimal effective dose [2]: 30 mg/kg | Entry latency [3]: 16.9 s | Entry latency [4]: 77.1 s

CC(=O)N1CCN(C(=O)c2ccc(F)cc2)CC1
Change in entry latency [1]: 72.6 s | minimal effective dose [2]: 10 mg/kg | Entry latency [3]: 17.5 s | Entry latency [4]: 91.1 s

CC(=O)N1CCN(S(=O)(=O)c2ccc(F)cc2)CC1C (stereo unspecified)
minimal effective dose [5]: 0.1 mg/kg | Entry latency [3]: 16.6 s | Entry latency [4]: 99.2 s

CCCCC(=O)N1CCN(S(=O)(=O)c2ccc(F)cc2)CC1
minimal effective dose [5]: > 0.1 mg/kg

CCC(=O)N1CCN(S(=O)(=O)c2ccc(F)cc2)CC1
Entry latency [6]: 74.7 s | minimal effective dose [5]: 0.01 mg/kg | Entry latency [3]: 15.9 s | Entry latency [4]: 90.6 s

CC(=O)N1CCN(S(=O)(=O)c2ccccc2)CC1
Entry latency [6]: 86.5 s | minimal effective dose [2]: 0.01 mg/kg | Entry latency [3]: 17.5 s | Entry latency [4]: 104 s

O=C1CCC2CN(S(=O)(=O)c3ccc(F)cc3)CCN12 (stereo unspecified)
Change in entry latency [1]: 80.2 s and 64.1 s and 66.7 s | Change in entry latency [7]: 79.6 s | Entry latency [8]: 14.3 s | Entry latency [9]: 94.5 s | Entry latency [10]: 12.3 s | Entry latency [11]: 76.4 s | Entry latency [12]: 81.2 s | Entry latency [13]: 95.2 s | Entry latency [14]: 15.6 s | Entry latency [15]: 14.5 s

CCCN1CCN(S(=O)(=O)c2ccc(F)cc2)CC1
Change in entry latency [1]: 81.4 s | minimal effective dose [2]: 1 mg/kg | Entry latency [3]: 15.3 s | Entry latency [4]: 96.7 s

CC(=O)N1CCN(C(=O)c2ccccc2)CC1
Change in entry latency [1]: 107.7 s | minimal effective dose [2]: 10 mg/kg | Entry latency [3]: 11.3 s | Entry latency [16]: 119 s

CN1C2CC(OC(=O)C(CO)c3ccccc3)CC1C1OC12.NC(=O)CN1CCCC1=O (stereo unspecified)
Entry latency [6]: 91.2 s | Entry latency [3]: 17.6 s | Entry latency [4]: 108.8 s | minimal effective dose [17]: 30 mg/kg

CCC(=O)N1CCN(S(=O)(=O)c2ccc(Cl)cc2)CC1
minimal effective dose [5]: > 0.1 mg/kg

CCCC(=O)N1CCN(C(=O)c2ccc(F)cc2)CC1
Change in entry latency [1]: 92.2 s | minimal effective dose [2]: 10 mg/kg | Entry latency [3]: 19.8 s | Entry latency [4]: 112 s

CC(=O)N1CCN(S(=O)(=O)c2ccc(F)cc2)CC1
Entry latency [6]: 69.2 s | minimal effective dose [2]: 0.01 mg/kg | Entry latency [3]: 19.8 s | Entry latency [4]: 89 s

CC1C[C@@H]2CN(C(=O)c3ccccc3)CCN2C1=O (stereo in doubt; endo)
minimal effective dose [2]: 1 mg/kg

CCC(=O)N1CCN(C(=O)c2ccc(OC)cc2)CC1
Change in entry latency [1]: 78.5 s | minimal effective dose [2]: 10 mg/kg | Entry latency [3]: 17.6 s | Entry latency [4]: 96.1 s

CN1[C@@H]2C[C@@H](OC(=O)[C@H](CO)c3ccccc3)C[C@H]1[C@@H]1O[C@@H]12 [SCOPOLAMINE]
minimal effective dose [17]: 1.5 mg/kg

CCCC(=O)N1CCN(C(=O)c2ccccc2)CC1
Change in entry latency [1]: 89.8 s | minimal effective dose [2]: 1 mg/kg | Entry latency [3]: 13.8 s | Entry latency [4]: 103.6 s

CCCC(=O)N1CCN(S(=O)(=O)c2ccc(F)cc2)CC1
minimal effective dose [5]: > 10 mg/kg

CC1C[C@@H]2CN(C(=O)c3ccccc3)CCN2C1=O (stereo in doubt; exo)
MED [2]: 1 mg/kg

CCCCCC(=O)N1CCN(S(=O)(=O)c2ccc(F)cc2)CC1
Entry latency [6]: 64.9 s | minimal effective dose [5]: 1 mg/kg | Entry latency [3]: 16.6 s | Entry latency [4]: 81.5 s

CCC(=O)N1CCN(Cc2ccccc2)CC1
Change in entry latency [1]: 81.1 s | minimal effective dose [2]: 10 mg/kg | Entry latency [3]: 12.8 s | Entry latency [18]: 93.9 s

CCC(=O)N1CCN(S(=O)(=O)c2ccc(OC)cc2)CC1
minimal effective dose [19]: > 1 mg/kg

CCC(=O)N1CCN(S(=O)(=O)c2ccc(C)cc2)CC1
Entry latency [6]: 72 s | minimal effective dose [5]: 10 mg/kg | Entry latency [3]: 16.6 s | Entry latency [4]: 88.6 s

CCC(=O)N1CCN(C(=O)c2ccc(Cl)cc2)CC1
minimal effective dose [19]: > 1 mg/kg

CCC(=O)N1CCN(C(=O)c2ccccc2)CC1
Change in entry latency [1]: 71 s and 69.1 s and 68.5 s and 67 s | Change in entry latency [7]: 56 s and 63.8 s | Entry latency [20]: 17.2 s | Entry latency [21]: 86.3 s | Entry latency [22]: 17.2 s | Entry latency [23]: 14.4 s | Entry latency [24]: 15.8 s | Entry latency [25]: 84.3 s | Entry latency [26]: 81.4 s | minimal effective dose [2]: 0.001 mg/kg | Entry latency [27]: 15 s | Entry latency [28]: 78.8 s | Entry latency [29]: 73.2 s | Entry latency [3]: 20.5 s | Entry latency [4]: 91.5 s

CCC(=O)N1CCN(C(=O)c2ccc(C)cc2)CC1
minimal effective dose [19]: > 1 mg/kg

CCC(=O)N1CCN(S(=O)(=O)c2ccc([N+](=O)[O-])cc2)CC1
minimal effective dose [19]: > 0.1 mg/kg

CCCC(=O)N1CCN(S(=O)(=O)c2ccccc2)CC1
Change in entry latency [1]: 70.4 s | minimal effective dose [5]: 1 mg/kg | Entry latency [3]: 15 s | Entry latency [4]: 85.4 s

CCC(=O)N1CCN(S(=O)(=O)c2ccccc2)CC1
Entry latency [6]: 113 s | minimal effective dose [5]: 0.1 mg/kg | Entry latency [3]: 19 s | Entry latency [4]: 132 s

CCC(=O)N1CCN(C(=O)c2ccc([N+](=O)[O-])cc2)CC1
Change in entry latency [1]: 85.5 s | minimal effective dose [2]: 1 mg/kg | Entry latency [3]: 18.8 s | Entry latency [4]: 104.3 s
